Measured values pooled from the literature.
Lines come from different studies, so protocols differ.
Effect on: cell growth or viability

SMILES	cell line	assay	conditions	viability
CC(=NNC(=O)c1ccncc1)c1ccc(Nc2nnc(-c3ccc(Cl)cc3)c3ccccc23)cc1	HepG2	MTT	1.25 µM, 24 h	5.31%
CC(=NNC(=O)COc1ccc2c(C)c(Cc3ccccc3)c(=O)oc2c1C)c1ccc(Br)cc1	HepG2	MTT	0.2 µg/mL	62.9%
CC(C)(C)c1cnc(CSc2cnc(NC(=O)C3CCN(CCCCCCCCSc4cccc5c4C(=O)N(C4CCC(=O)NC4=O)C5=O)CC3)s2)o1 (stereo not shown)	HH	CCK-8	1 nM	99.5%
O=C(C=Cc1ccccc1)Nc1ccc(Oc2nnc(-c3ccc(Cl)cc3)c3ccccc23)cc1	HepG2	MTT	0.625 µM, 24 h	78.5%
CC(C)(C)c1cnc(CSc2cnc(NC(=O)C3CCN(CCCCSc4cccc5c4C(=O)N(C4CCC(=O)NC4=O)C5=O)CC3)s2)o1 (stereo not shown)	HH	CCK-8	0.2 µM	1.85%
CC(=O)c1nn(-c2ccc(C)cc2)/c(=N/N=C(\C)c2ccc(NC(=O)c3ccccc3)cc2)s1	HepG2	MTT	78 nM	73.6%
CC(C)(C)c1cnc(CSc2cnc(NC(=O)C3CCN(CCCCCSc4cccc5c4CN(C4CCC(=O)NC4=O)C5=O)CC3)s2)o1 (stereo not shown)	HH	CCK-8	50 nM	97.6%
CC(=O)Nc1ccc(/C(C)=N/N=c2\sc(C(C)=O)nn2-c2ccc(C)cc2)cc1	HepG2	MTT	5 µM	86%
CC(C)(C)c1cnc(CSc2cnc(NC(=O)C3CCN(C(=O)CCCSc4cccc5c4C(=O)N(C4CCC(=O)NC4=O)C5=O)CC3)s2)o1 (stereo not shown)	HH	CCK-8	10 nM	99.7%
O=C(Nc1ccc(Oc2nnc(-c3ccc(Cl)cc3)c3ccccc23)cc1)c1cccc([N+](=O)[O-])c1	HepG2	MTT	10 µM, 24 h	6.17%
CCOC(=O)c1nn(-c2cccc(Cl)c2)/c(=N/N=C(\C)c2ccc(NC(=O)c3ccccc3)cc2)s1	HepG2	MTT	78 nM	81.9%
CC(=NNC(=O)c1ccc(N)cc1)c1ccc(Nc2nnc(-c3ccc(Cl)cc3)c3ccccc23)cc1	HepG2	MTT	0.625 µM, 24 h	91.5%
CCOC(=O)c1nn(-c2cccc(Cl)c2)/c(=N/N=C(\C)c2ccc(NC(=O)c3ccc(Cl)cc3)cc2)s1	HepG2	MTT	2.5 µM	2.86%
